Paper PMC3431965 (The Journal of organic chemistry, 2012)
Changes are numbered by the printed parent chain. Read-outs that look alike come from different tables or passages of the source.

What was measured:
[1] = system: α-glucosidase (Saccharomyces cerevisiae); assay: Glycosidase inhibition assay, α-glucosidase; assay type: biochemical; conditions: substrate at Km; for α-Glc % Ra (% remaining activity at 100 µM): 100 µM compound
[2] = biological target: T1, ceramide-specific glucosyltransferase (Mus musculus, UniProt O88693); assay: Ceramide-specific glucosyltransferase assay, mouse testicular microsomes; assay type: biochemical, C57BL/6 mouse; conditions: mouse testicular microsomes, n.i. = no inhibition at 1000 µM concentration; for IC50: read-out: ceramide-specific glucosyltransferase IC50 (C57BL/6, mouse)
T1 sequence (O88693 1-394): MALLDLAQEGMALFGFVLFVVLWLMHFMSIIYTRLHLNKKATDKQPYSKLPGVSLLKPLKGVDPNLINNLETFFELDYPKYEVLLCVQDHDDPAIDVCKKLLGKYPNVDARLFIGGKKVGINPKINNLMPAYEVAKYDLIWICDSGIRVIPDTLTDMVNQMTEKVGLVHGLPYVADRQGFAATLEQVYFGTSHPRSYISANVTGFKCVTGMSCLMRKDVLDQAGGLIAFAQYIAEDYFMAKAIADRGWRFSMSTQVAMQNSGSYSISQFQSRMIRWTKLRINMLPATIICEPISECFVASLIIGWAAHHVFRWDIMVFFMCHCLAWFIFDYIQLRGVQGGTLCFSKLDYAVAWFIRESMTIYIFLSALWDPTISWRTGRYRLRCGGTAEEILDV

[3] = biological target: T2, α-mannosidase (jack bean) (Canavalia ensiformis, UniProt C0HJB3); assay: Glycosidase inhibition assay, α-mannosidase; assay type: biochemical; conditions: for α-Man % Ra (% remaining activity at 100 µM): 100 µM compound, substrate at Km; for remaining activity at 100 µM: read-out: α-Man % Ra (% remaining activity at 100 µM)
T2 sequence (C0HJB3 1-562 limits assumed): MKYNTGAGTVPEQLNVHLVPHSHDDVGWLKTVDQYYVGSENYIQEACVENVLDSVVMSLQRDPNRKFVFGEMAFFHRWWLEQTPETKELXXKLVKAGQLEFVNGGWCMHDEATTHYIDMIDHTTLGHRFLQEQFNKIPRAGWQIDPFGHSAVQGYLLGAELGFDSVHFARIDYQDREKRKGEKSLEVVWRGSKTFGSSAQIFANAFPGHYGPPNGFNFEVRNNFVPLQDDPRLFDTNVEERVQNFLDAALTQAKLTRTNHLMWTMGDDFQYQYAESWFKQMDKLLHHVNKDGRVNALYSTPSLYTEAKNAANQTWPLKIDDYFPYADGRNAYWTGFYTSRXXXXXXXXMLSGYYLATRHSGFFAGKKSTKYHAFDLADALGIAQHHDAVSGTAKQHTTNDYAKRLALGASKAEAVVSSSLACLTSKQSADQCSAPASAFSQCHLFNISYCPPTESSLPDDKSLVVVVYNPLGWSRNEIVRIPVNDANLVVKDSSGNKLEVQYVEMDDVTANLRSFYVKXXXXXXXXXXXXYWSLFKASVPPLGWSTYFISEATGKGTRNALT
T2 sequence (C0HJB3 563-981 partner limits assumed): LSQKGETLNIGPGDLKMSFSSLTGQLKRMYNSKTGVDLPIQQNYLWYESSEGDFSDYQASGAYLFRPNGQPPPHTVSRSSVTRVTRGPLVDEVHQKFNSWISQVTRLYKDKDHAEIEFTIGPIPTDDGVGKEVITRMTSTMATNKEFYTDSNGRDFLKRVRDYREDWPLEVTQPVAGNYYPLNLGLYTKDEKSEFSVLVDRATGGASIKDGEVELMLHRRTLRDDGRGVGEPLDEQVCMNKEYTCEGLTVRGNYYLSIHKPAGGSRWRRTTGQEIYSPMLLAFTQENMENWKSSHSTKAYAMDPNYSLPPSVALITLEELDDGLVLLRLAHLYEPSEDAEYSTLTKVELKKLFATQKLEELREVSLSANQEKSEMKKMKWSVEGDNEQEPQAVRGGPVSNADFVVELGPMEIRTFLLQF
Method in brief: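 Enzyme starts the reaction with test compound at 100 µM. After 4–5 min at room temperature, 0.2 M sodium borate (pH 9.8) quenches it. Absorbance is read at 405 nm and reported as % remaining activity.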

[4] = system: β-glucosidase (almond); assay: Glycosidase inhibition assay, β-glucosidase; assay type: biochemical; conditions: substrate at Km; for β-Glc % Ra (% remaining activity at 100 µM): 100 µM compound; for IC50: read-out: β-Glc IC50
Method in brief: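 Enzyme is added last; incubation is 4–5 min at room temperature, then 0.2 M sodium borate (pH 9.8) quenches. Absorbance at 405 nm gives % remaining activity at 100 µM compound. IC50 comes from non-linear fitting of relative activity versus concentration to a Hill-slope equation.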

[5] = biological target: β-galactosidase (Escherichia coli) (Escherichia coli, UniProt P00722); assay: biochemical; conditions: for β-Gal % Ra (% remaining activity at 100 µM): 100 µM compound; for remaining activity at 100 µM: read-out: β-Gal % Ra (% remaining activity at 100 µM)
[6] = system: β-mannosidase (Roman snail); assay: Glycosidase inhibition assay, β-mannosidase; assay type: biochemical; conditions: 100 µM compound; substrate at Km
Method in brief: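 Test compound is at 100 µM. Enzyme addition starts the reaction, which runs 4–5 min at room temperature before quenching with 0.2 M sodium borate (pH 9.8). Absorbance is read at 405 nm and given as % remaining activity.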

[7] = biological target: α-galactosidase (green coffee beans) (Coffea arabica, UniProt Q42656); assay: biochemical; conditions: for α-Gal % Ra (% remaining activity at 100 µM): 100 µM compound, substrate at Km; for remaining activity at 100 µM: read-out: α-Gal % Ra (% remaining activity at 100 µM)
[8] = biological target: T3, ceramide-specific glucosyltransferase (Rattus norvegicus, UniProt Q9R0E0); assay: Ceramide-specific glucosyltransferase assay, rat testicular microsomes; assay type: biochemical, Long Evans (LE) rat; conditions: rat testicular microsomes, n.i. = no inhibition at 1000 µM concentration; for IC50: read-out: ceramide-specific glucosyltransferase IC50 (LE rat)
T3 sequence (Q9R0E0 1-394): T1 sequence (O88693 1-394) with D96E, K164R, R249K, T377A

[9] = biological target: T4, testicular β-glucosidase 2 (Rattus norvegicus, UniProt Q5M868); assay: Testicular glucosidase assay; assay type: biochemical, Long Evans (LE) rat
T4 sequence (Q5M868 1-912): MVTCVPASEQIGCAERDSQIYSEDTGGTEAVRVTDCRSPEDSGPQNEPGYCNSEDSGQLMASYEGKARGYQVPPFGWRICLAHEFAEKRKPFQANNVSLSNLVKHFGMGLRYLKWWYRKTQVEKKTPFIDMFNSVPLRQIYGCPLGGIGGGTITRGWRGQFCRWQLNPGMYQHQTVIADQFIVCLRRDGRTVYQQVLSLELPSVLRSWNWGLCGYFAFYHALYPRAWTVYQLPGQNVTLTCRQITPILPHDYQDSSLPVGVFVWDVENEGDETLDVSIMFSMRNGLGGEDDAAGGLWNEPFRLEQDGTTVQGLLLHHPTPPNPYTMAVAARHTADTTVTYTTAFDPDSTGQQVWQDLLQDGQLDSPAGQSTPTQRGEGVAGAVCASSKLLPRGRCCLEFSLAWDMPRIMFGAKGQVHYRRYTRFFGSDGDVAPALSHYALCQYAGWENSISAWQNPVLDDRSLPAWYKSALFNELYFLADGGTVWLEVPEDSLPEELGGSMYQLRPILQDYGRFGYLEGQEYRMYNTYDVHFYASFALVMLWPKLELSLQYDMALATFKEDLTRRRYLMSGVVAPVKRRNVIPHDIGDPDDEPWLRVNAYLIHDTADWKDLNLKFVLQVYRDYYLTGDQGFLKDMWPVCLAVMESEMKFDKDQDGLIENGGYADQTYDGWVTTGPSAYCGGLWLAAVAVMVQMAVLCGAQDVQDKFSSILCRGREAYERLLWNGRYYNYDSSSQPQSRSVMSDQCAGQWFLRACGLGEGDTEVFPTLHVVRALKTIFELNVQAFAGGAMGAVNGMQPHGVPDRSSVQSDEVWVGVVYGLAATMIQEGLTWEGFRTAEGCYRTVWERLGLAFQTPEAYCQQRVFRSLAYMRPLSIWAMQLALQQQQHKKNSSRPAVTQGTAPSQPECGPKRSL

Chain of β-galactosidase (Escherichia coli) (P00722 2-1024): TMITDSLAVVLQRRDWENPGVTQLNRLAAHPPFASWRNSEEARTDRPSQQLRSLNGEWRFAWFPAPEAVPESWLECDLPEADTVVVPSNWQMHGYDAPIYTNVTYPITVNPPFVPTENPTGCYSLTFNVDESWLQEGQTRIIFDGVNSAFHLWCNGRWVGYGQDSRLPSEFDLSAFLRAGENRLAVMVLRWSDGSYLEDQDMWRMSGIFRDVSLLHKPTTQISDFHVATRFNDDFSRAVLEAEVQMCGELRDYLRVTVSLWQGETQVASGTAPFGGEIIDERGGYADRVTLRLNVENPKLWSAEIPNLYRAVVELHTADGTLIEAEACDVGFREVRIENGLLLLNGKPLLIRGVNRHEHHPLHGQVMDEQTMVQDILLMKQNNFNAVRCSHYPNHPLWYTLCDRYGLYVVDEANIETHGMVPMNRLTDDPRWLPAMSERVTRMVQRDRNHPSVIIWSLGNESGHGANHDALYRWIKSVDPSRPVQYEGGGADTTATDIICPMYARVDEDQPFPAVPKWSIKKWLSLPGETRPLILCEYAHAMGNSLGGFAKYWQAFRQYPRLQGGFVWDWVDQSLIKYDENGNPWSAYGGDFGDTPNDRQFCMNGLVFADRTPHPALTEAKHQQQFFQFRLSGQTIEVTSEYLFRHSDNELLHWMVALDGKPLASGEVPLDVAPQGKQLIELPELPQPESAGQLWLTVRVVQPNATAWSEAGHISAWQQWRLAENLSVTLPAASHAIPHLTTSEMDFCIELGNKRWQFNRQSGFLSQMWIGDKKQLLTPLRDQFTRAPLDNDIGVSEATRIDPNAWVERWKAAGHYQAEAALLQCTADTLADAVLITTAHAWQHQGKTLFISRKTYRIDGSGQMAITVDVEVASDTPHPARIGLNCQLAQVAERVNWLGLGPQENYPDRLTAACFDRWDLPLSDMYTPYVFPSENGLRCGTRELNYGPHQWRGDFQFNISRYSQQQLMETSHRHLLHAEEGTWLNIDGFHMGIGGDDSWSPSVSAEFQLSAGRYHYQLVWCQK
Chain of α-galactosidase (green coffee beans) (Q42656 16-378): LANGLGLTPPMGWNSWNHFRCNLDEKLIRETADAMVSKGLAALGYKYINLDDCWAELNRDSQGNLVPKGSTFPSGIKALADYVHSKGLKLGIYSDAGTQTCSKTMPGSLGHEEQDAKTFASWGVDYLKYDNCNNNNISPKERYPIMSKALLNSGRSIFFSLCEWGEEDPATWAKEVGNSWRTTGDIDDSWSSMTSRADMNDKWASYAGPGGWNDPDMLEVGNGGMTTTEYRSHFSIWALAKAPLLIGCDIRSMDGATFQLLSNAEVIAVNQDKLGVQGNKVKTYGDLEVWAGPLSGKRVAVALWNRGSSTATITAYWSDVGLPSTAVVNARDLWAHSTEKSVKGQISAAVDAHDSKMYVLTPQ

SMILES | α-Glc % Ra (% remaining activity at 100 µM) [1] | ceramide-specific glucosyltransferase IC50 (C57BL/6, mouse) [2] | α-Man % Ra (% remaining activity at 100 µM) [3] | β-Glc % Ra (% remaining activity at 100 µM) [4] | β-Gal % Ra (% remaining activity at 100 µM) ([5]; substrate at Km) | β-Man % Ra (% remaining activity at 100 µM) [6] | α-Gal % Ra (% remaining activity at 100 µM) [7] | IC50 [8] | IC50 [4] | remaining activity at 100 µM [5] | other results
CCCCCCCCCN1C[C@@H](O)[C@@H](O)[C@@H](O)[C@H](O)[C@@H](O)C1 [Compound 6, (3S,4R,5S,6R,7R)-1-Nonylazocane-3,4,5,6,7-pentaol] | 84% | n.i. | 100% | 85% | 92% | 99% | 100% | 127 µM | – | – | –
OC[C@H]1NC[C@@H](O)[C@@H](O)[C@@H]1O [DMJ, 1-deoxymannojirimycin, reference compound] | – | – | 75% | – | – | 77% | – | – | – | – | –
CCCCCCCCCN1CCC[C@@H](O)[C@H](O)[C@@H](O)C1 [Compound 2, (3S,4S,5R)-1-Nonylazocane-3,4,5-triol] | 84% | n.i. | – | 43% | – | 93% | – | – | 92 µM | 92% | remaining activity at 100 µM [3]: 100%; remaining activity at 100 µM [7]: 100%; ceramide-specific glucosyltransferase IC50 (LE rat) [8]: n.i.; IC50 [9]: 803 µM
CCCCN1C[C@H](O)[C@@H](O)[C@@H](O)[C@H]1CO [NB-DGJ, N-butyldeoxygalactonojirimycin, reference compound] | – | – | – | – | – | – | – | – | – | 9.6% | IC50 [5]: 6 µM
CCCCN1[C@H](CO)[C@@H](O)[C@@H]1CO [Compound 24, ((2R,3s,4S)-1-Butyl-3-hydroxyazetidine-2,4-diyl)dimethanol] | 65% | – | 99% | 101% | 109% | 113% | 106% | > 300 µM | – | – | IC50 [2]: > 300 µM
OC[C@H]1NC[C@H](O)[C@@H](O)[C@@H]1O [DNJ, 1-deoxynojirimycin, reference compound] | 34% | – | – | – | – | – | – | – | – | – | –
O[C@H]1[C@H](O)[C@@H](O)CN2CC[C@H](O)[C@H]12 [Castano., castanospermine, reference compound] | – | – | – | 13.5% | – | – | – | – | – | – | –
CCCCCCCCCN1[C@H](CO)[C@@H](O)[C@@H]1CO [Compound 25, ((2R,3s,4S)-3-Hydroxy-1-nonylazetidine-2,4-diyl)dimethanol] | – | – | 92% | 26% | 107% | 76% | 66% | 91 µM | 20 µM | – | IC50 ([1]; read-out: α-Glc IC50): 0.6 µM; IC50 [2]: 44 µM
OC[C@H]1NC[C@H](O)[C@@H](O)[C@H]1O [DGJ, 1-deoxygalactonojirimycin, reference compound] | – | – | – | – | 23% | – | 0.05% | – | – | – | IC50 ([5]; read-out: β-Gal IC50, substrate at Km): 40 µM
CCCCN1C/C=C\[C@@H](O)[C@H](O)[C@@H](O)C1 [Compound 3, (3S,4S,5R,Z)-1-Butyl-1,2,3,4,5,8-hexahydroazocine-3,4,5-triol] | 81% | n.i. | – | 52% | – | 99% | – | – | 105 µM | 94% | remaining activity at 100 µM [3]: 100%; remaining activity at 100 µM [7]: 100%; ceramide-specific glucosyltransferase IC50 (LE rat) [8]: n.i.
